Screens deposited in PubChem by Johns Hopkins Ion Channel Center.
TRPC4 agonist: activators of mouse TRPC4 channel, primary screen, Fluo4 calcium, HEK293 TRPC4beta/mu-opioid cells; Short transient receptor potential channel 4 (Mus musculus), Q9QUQ5; Fluo4 calcium fluorescence; active compounds read high; B-score at 10 µM; hit rate 0.49% among 310,000; AID 2237, 2010;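 active = B-score above 5 SD of library B-scores, and initial fluorescence ratio not above library mean plus 5 SD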;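 also: positive B-score marks a calcium rise read as TRPC4 activation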
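Assay system: HEK293 cells stably co-expressing mouse TRPC4beta and mu-opioid receptor / Timing: Fluo4 dye loading 45 min at room temperature, 110 s recording / Signal: Fluo4 calcium-sensitive dye fluorescence, kinetic, 1 Hz baseline / Read-out: integrated baseline-normalised fluorescence ratio, converted to per-well B score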
TRPC6 inhibitor: mouse TRPC6 channel inhibitors, primary screen, cell-based, HEK293, membrane potential dye | ACh-evoked depolarization; active compounds read low | AID 2553, 2010 | Short transient receptor potential channel 6 (Mus musculus), Q61143 | B-score at 10 µM | hit rate 1.1% among 310,000;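 active = B-score under library mean minus 3 SD, initial fluorescence not abnormally high, positive integrated signal ratio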;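 also: B-score derived from integrated fluorescence ratio over the kinetic read; more negative B-score means stronger inhibition of depolarization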
TRPC4 PAM: positive allosteric modulators of TRPC4, primary screen, cell-based, mouse TRPC4beta, HEK293 mu-opioid, Fluo-4 calcium; B-score at 10 µM; hit rate 0.42% among 310,000; DAMGO EC20, Fluo-4 Ca2+ flux; active compounds read high; AID 2227, 2009;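 active = B-score of calcium response area above 5 SD of library B-scores, with initial fluorescence ratio within 5 SD of library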
TRPC6 activator: mouse TRPC6 channel activators, primary screen, cell-based, HEK293, membrane potential dye; Short transient receptor potential channel 6 (Mus musculus), Q61143; AID 2550, 2010; HEK293-TRPC6 membrane potential dye fluorescence; active compounds read high; hit rate 0.13% among 310,000; B-score at 10 µM;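 active = B-score of the integrated fluorescence ratio above library mean plus 3 SD, and starting fluorescence ratio within library mean plus 5 SD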;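 also: higher score means more depolarization so channel activation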
TRPC4 inh: inhibitors of mouse TRPC4 channel, primary screen, Fluo4 calcium, HEK293 TRPC4beta/mu-opioid cells | B-score at 10 µM | DAMGO-evoked Fluo4 calcium flux; active compounds read low | Short transient receptor potential channel 4 (Mus musculus), Q9QUQ5 | hit rate 0.39% among 300,000;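 active = B-score over 3 SD under the library average, no early fluorescence shift, positive overall ratio signal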
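Assay system: HEK293 cells with stable TRPC4beta plus mu-opioid receptor expression. Dosing: single dose. Measured by: Fluo4 Ca2+ flux fluorescence. Also added: DAMGO in two steps, submaximal then maximal. Read-out: B score from integrated Fluo4 fluorescence ratio.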
Numbers stand for hits; – = inactive. This is a sample that favours compounds with a hit; in the whole collection about 2.3% have one here.

SMILES	TRPC4 agonist	TRPC6 inhibitor	TRPC4 PAM	TRPC6 activator	TRPC4 inh
O=S(=O)(Cc1ccccc1)N(O)c1ccccc1	–	–	–	–	–
Cc1cccc(OCCN2CCOCC2)c1C	–	–	–	–	–
CCCCN(CCCNC(=O)c1ccc(CS(=O)(=O)c2ccc(OC)cc2)o1)Cc1ccccc1	–	–	–	–	-6
COc1ccccc1C(c1nnnn1C(C)(C)C)N1CCN(Cc2ccncc2)CC1 (centres undefined)	–	–	–	–	–
Cc1cc(-c2ccccc2)nc(N2CCN(c3ccccn3)CC2)n1	–	–	–	–	–
COc1ccc(C(=O)NCC(c2ccco2)N2CCc3ccccc32)c(OC)c1 (centres undefined)	–	–	10	–	–
O=C(CSc1nnc2ccccn12)NNC(=O)c1ccc(Br)cc1	–	–	–	–	–
CC(=O)Nc1ccc(/C=C/c2nc(-c3ccccc3O)n[nH]2)cc1	–	–	–	–	–
N=c1c(C(=O)NC2CCCC2)cc2c(=O)n3ccccc3nc2n1CC1CCCO1 (centres undefined)	–	–	–	–	–
Nc1c2c(nc3c1CCCC3)CCCC2 (tested in a mixture with another compound)	–	–	–	–	-6
CN(C)CC(CCC(CN(C)C)C(O)(c1ccccc1)c1ccccc1)C(O)(c1ccccc1)c1ccccc1 (centres undefined)	–	–	–	–	-8
COc1cc(=O)n2c(-c3ccccc3)csc2n1	–	–	–	–	-7
Cc1ccc(COn2c(-c3ccc(Cl)cc3Cl)nc3ncccc32)cc1	59	–	–	–	-8
CCCCCCC(=O)Nc1c2c(nc3ccccc13)N(C)CC2	–	–	–	–	–
Cc1nc(S/C(=C/c2ccc(-c3ccc(Cl)cc3)o2)C(=O)O)n[nH]1	–	–	–	–	–
CCCCNC(=O)/C(C#N)=C/c1ccc(F)cc1F	–	–	27	–	–
O=c1c(Cc2ccccc2)c(O)ccn1CCc1cnc[nH]1	129	–	–	–	–
O=C(CCC(=O)N1CCOc2ccccc21)NCCCN1CCN(Cc2ccccc2)CC1	–	–	–	–	–
Cc1ccc(CS(=O)(=O)CCC(=O)NCCC2=CCCCC2)cc1	–	–	17	–	–
CCOC(=O)C1(CC2CCCCO2)CCN(Cc2cccnc2)CC1 (centres undefined)	–	–	–	–	–
CCCCN(CC)S(=O)(=O)c1ccc(C(=O)Nc2nnc(-c3cccs3)o2)cc1	67	–	–	–	–
CC(C)c1nc(SCC(=O)Nc2cccc(C(F)(F)F)c2)c2c(=O)n(C)c(=O)n(C)c2n1	–	–	12	–	–
Cc1ccc(S(=O)(=O)c2nc(S(C)(=O)=O)sc2N2CCC3(CC2)OCCO3)cc1	–	–	–	–	–
COc1ccc(S(=O)(=O)NCCN2CCOCC2)c(C)c1C	–	–	–	–	–
CCOC(=O)c1[nH]ncc1CN1CCCC(C(=O)c2cccc3ccccc23)C1 (centres undefined)	–	–	–	–	–
SMILES	TRPC4 agonist	TRPC6 inhibitor	TRPC4 PAM	TRPC6 activator	TRPC4 inh
Oc1c(CN2CCCCC2)cc(Br)c2cccnc12	–	–	–	–	-7
C=CSc1sc(Cl)c(N2CCOCC2)c1[N+](=O)[O-]	–	–	–	–	–
Cc1oc(-c2ccoc2)nc1CN(Cc1ccccc1)CC1CC1	–	–	–	–	-9
S=C(NCc1ccco1)N1CCN(c2cccc(Cl)c2)CC1	–	–	–	–	-5
O=[N+]([O-])c1cc(C(F)(F)F)ccc1N1CCCNCC1	83	–	42	–	–
COCC(C)NC(C(=O)Nc1ccc(C)c(Cl)c1)c1ccccc1 (centres undefined)	59	–	–	–	–
Cc1csc2c(N3CCN(C(=S)Nc4ccc(C(F)(F)F)cc4)CC3)ncnc12	145	–	–	–	–
COc1ccc(NC(=O)Nc2ccc(O)c3ccccc23)cc1	–	–	–	–	–
Cc1ccc(/C=c2/sc3n(c2=O)CCCN=3)o1	–	–	–	–	–
COc1ccc(CNC(=O)COc2ccc(Br)c(C)c2)cc1	–	–	–	–	–
CC(=O)Nc1ccc(S(=O)(=O)N(C)CC(=O)OCC(=O)N(C)C2CCS(=O)(=O)C2)cc1 (centres undefined)	–	–	–	–	–
NC(=O)NCCCC(=O)NCC(c1ccccc1Cl)c1c[nH]c2ccccc12 (centres undefined)	–	–	–	–	–
O=C(Nc1ccc2c(c1)CCC2)c1ccc(Cl)nc1	–	–	–	–	-6
CC(NCC(O)c1ccc([N+](=O)[O-])cc1)C12CC3CC(CC(C3)C1)C2 (centres undefined)	–	–	–	–	–
COCCn1c(SCC(=O)NCCc2ccc(OC)c(OC)c2)nc2c([nH]c3ccccc32)c1=O	–	–	11	–	–
Cn1c(=O)cc(OCCCC(=O)NCCCN2CCN(Cc3ccccc3)CC2)c2ccccc21	–	–	25	–	–
COc1cccc(C(=O)Nc2nnc(SCC(=O)Nc3ccc(NC(C)=O)cc3)s2)c1	–	–	–	–	–
COc1ccc(N(CC(=O)Nc2ccccc2C(=O)N2CCCC2)S(C)(=O)=O)cc1	–	–	–	–	–
CC(C)(C)c1ccc(-c2nc(O)c(CC(=O)O)s2)cc1	–	–	–	–	–
COc1cc(/C=C2\C(=O)N(c3ccc(NC(C)=O)cc3)N=C2c2ccccc2)ccc1O	–	–	15	–	–
COc1ccc(OC(C)C(=O)NC2CCCCCCC2)cc1 (centres undefined)	–	–	–	–	–
CC(=O)Oc1c(C)c(OC(C)=O)c2c(c1C(C)=O)OC1CC(=O)C(C(C)=O)=C(O)C21C (centres undefined)	–	–	–	–	–
CCCCC1C2=C(CC(C)(C)CC2=O)OC2=C1C(=O)CC(C)(C)C2	–	–	14	–	–
Cc1nn(C)cc1C(C(=O)NC1CCCCC1)N(C(=O)Cc1cccs1)c1ccc(C(C)C)cc1 (centres undefined)	44	–	–	–	–
CCCNC(=O)c1nnsc1S(=O)c1ccc(Cl)cc1 (centres undefined)	–	–	–	–	-6
O=c1c(NCCc2ccc(Cl)cc2)c(-c2ccccc2)c1=O	–	–	14	–	–
O=C(CN1C(=O)C2C3C=CC(C3)C2C1=O)OCC(=O)c1ccc(Cl)c([N+](=O)[O-])c1 (centres undefined)	–	–	–	–	–
COc1cccc(NC(=O)CN(C)C(=O)c2ccc(-c3cccc(C(F)(F)F)c3)o2)c1	–	–	–	–	–
Cc1csc2c(N3CCN(C(=S)Nc4ccc(F)cc4F)CC3)ncnc12	124	–	–	–	–
O=C(c1ccc([N+](=O)[O-])cc1)N1CCN(c2ncc(Br)cn2)CC1	219	–	–	–	–
